Assay results from ChEMBL document CHEMBL4004837, “Synthesis and Characterization of Urofuranoic Acids: In Vivo Metabolism of 2-(2-Carboxyethyl)-4-methyl-5-propylfuran-3-carboxylic Acid (CMPF) and Effects on in Vitro Insulin Secretion” (J Med Chem, 2017).

Columns and labels:
[1] = Drug excretion in human urine assessed as CMPF formation; format: ADME
[2] = Half life in mouse at 1 mg/kg, iv; format: ADME, organism-based; conditions: in vivo
Procedure, shortened: (§1)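 Mouse pharmacokinetics after single intravenous CMPF dosing at 1 or 3 mg/kg. Plasma exposure was followed over time to derive AUC, C0, terminal half-life, clearance and volume of distribution.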

[3] = Initial plasma concentration in mouse at 6 mg/kg, iv; format: ADME, organism-based
[4] = Volume of distribution in mouse at 1 mg/kg, iv; format: ADME, organism-based; conditions: in vivo; procedure, shortened: as §1
[5] = (§2) Drug metabolism in CD1 mouse adipose assessed as loss of C2 carboxyl during fragmentation at 6 mg/kg, ip dosed once daily for 3 days followed by dosing of 1:1 mixtures of 2-(2-Carboxyethyl)-4-methyl-5-(1-propyl-1-13C)furan-3-carboxylic Acid and test compound on day 4 and 5 measured 1 hr post dose on day 5 by HPLC-MS analysis; format: ADME, organism-based, Adipose tissue; conditions: in vivo
Procedure, shortened: (§3)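 Mice received CMPF 6 mg/kg intraperitoneally for three days, then 1:1 labeled/unlabeled CMPF mixtures on days four and five. On day five they were euthanized 1 h post-dose, and plasma, adipose, muscle and liver were collected. Samples were analysed by HPLC-MS, with MS/MS of product ions. Metabolites were identified by the distinctive isotope patterns from the 1:1 label mixture.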

[6] = as §2, with “2-(2-(Carboxy-13C)ethyl)-4-methyl-5-propylfuran-3-carboxylic-2-13C” for “2-(2-Carboxyethyl)-4-methyl-5-(1-propyl-1-13C)furan-3-carboxylic”; format: ADME, organism-based, Adipose tissue; conditions: in vivo; procedure, shortened: as §3
Liver [7] = assay: as §2, with “liver” for “adipose”, “2-(2-(Carboxy-13C)ethyl)-4-methyl-5-propylfuran-3-carboxylic-2-13C” for “2-(2-Carboxyethyl)-4-methyl-5-(1-propyl-1-13C)furan-3-carboxylic”; format: ADME, organism-based; conditions: in vivo; procedure, shortened: as §3
Plasma [8] = assay: (§4) Drug metabolism in CD1 mouse plasma assessed as glucuronide conjugate formation at 6 mg/kg, ip dosed once daily for 3 days followed by dosing of 1:1 mixtures of 2-(2-Carboxyethyl)-4-methyl-5-propyl-(3-13C-furan)-3-13Ccarboxylate and test compound on day 4 and 5 measured 1 hr post dose on day 5 by HPLC-MS analysis; format: ADME, organism-based; conditions: in vivo
Procedure, shortened: (§5)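 CMPF given 6 mg/kg i.p. once daily for three days. On days four and five, 1:1 mixtures of stable-isotope-labelled and unlabelled CMPF were dosed. Mice were killed 1 h after the day-five dose. Plasma, adipose, muscle and liver were collected and analysed by HPLC-MS (MS/MS for product ions). Metabolites were identified by their distinctive isotope patterns from the labelled/unlabelled mixture.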

Plasma [9] = assay: as §4, with “2-(2-Carboxyethyl)-4-methyl-5-(1-propyl-1-13C)furan-3-carboxylic Acid” for “2-(2-Carboxyethyl)-4-methyl-5-propyl-(3-13C-furan)-3-13Ccarboxylate”; format: ADME, organism-based; conditions: in vivo; procedure, shortened: as §5
HEK293 = assay: Cytotoxicity against HEK293 cells assessed as fold change in capase3/7 activity by Caspase-Glo 3/7 assay relative to DMSO; format: cell-based; conditions: human
CYP2C9 = CYP2C9 (Homo sapiens, UniProt P11712); assay: Inhibition of human microsomal CYP2C9 at 10 uM after 10 mins by single quad LC/MS analysis; format: ADME; conditions: microsomes
[10] = Suppression of KCl-stimulated insulin secretion in mouse pancreatic islet at 200 uM incubated for 24 hrs followed by KCl stimulation for 20 mins by HTRF assay; format: ADME, cell-based
Procedure, shortened: (§6)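 Mouse islets treated with compounds at 200 µM. Insulin secretion was then measured under low- and high-glucose GSIS conditions and under KCl stimulation, and intracellular insulin content was measured. Mean of n = 4-5 experiments with SEM.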

[11] = (§7) Drug metabolism in CD1 mouse muscle assessed as glycerol conjugate formation at 6 mg/kg, ip dosed once daily for 3 days followed by dosing of 1:1 mixtures of 2-(2-Carboxyethyl)-4-methyl-5-(1-propyl-1-13C)furan-3-carboxylic Acid and test compound on day 4 and 5 measured 1 hr post dose on day 5 by HPLC-MS analysis; format: ADME, organism-based, Muscle tissue; conditions: in vivo; procedure, shortened: as §3
[12] = as §7, with “adipose” for “muscle”; format: ADME, organism-based, Adipose tissue; conditions: in vivo; procedure, shortened: as §3
[13] = as §7, with “monoacylglycerol” for “glycerol”; format: ADME, organism-based, Muscle tissue; conditions: in vivo; procedure, shortened: as §3
Liver [14] = assay: as §7, with “liver” for “muscle”, “monoacylglycerol” for “glycerol”; format: ADME, organism-based; conditions: in vivo; procedure, shortened: as §3
[15] = as §7, with “adipose” for “muscle”, “diacylglycerol” for “glycerol”; format: ADME, organism-based, Adipose tissue; conditions: in vivo; procedure, shortened: as §3
Plasma [16] = assay: as §7, with “plasma” for “muscle”, “2-(2-(Carboxy-13C)ethyl)-4-methyl-5-propylfuran-3-carboxylic-2-13C” for “2-(2-Carboxyethyl)-4-methyl-5-(1-propyl-1-13C)furan-3-carboxylic”; format: ADME, organism-based; conditions: in vivo; procedure, shortened: as §5
[17] = as §7, with “2-(2-(Carboxy-13C)ethyl)-4-methyl-5-propylfuran-3-carboxylic-2-13C” for “2-(2-Carboxyethyl)-4-methyl-5-(1-propyl-1-13C)furan-3-carboxylic”; format: ADME, organism-based, Muscle tissue; conditions: in vivo; procedure, shortened: as §3
Liver [18] = assay: Drug metabolism in CD1 mouse liver assessed as monoacylglycerol conjugate formation at 6 mg/kg, ip dosed once daily for 3 days followed by dosing of 1:1 mixtures of 2-(2-(Carboxy-13C)ethyl)-4-methyl-5-propylfuran-3-carboxylic-2-13C Acid and test compound on day 4 and 5 measured 1 hr post dose on day 5 by HPLC-MS analysis; format: ADME, organism-based; conditions: in vivo; procedure, shortened: as §3
[19] = Drug metabolism in CD1 mouse muscle assessed as oxidative metabolites formation at 6 mg/kg, ip dosed once daily for 3 days followed by dosing of 1:1 mixtures of 2-(2-(Carboxy-13C)ethyl)-4-methyl-5-propylfuran-3-carboxylic-2-13C Acid and test compound on day 4 and 5 measured 1 hr post dose on day 5 by HPLC-MS analysis; format: ADME, organism-based, Muscle tissue; conditions: in vivo; procedure, shortened: as §3
[20] = as §7, with “2-(2-Carboxyethyl)-4-methyl-5-propyl-(3-13C-furan)-3-13Ccarboxylateand” for “2-(2-Carboxyethyl)-4-methyl-5-(1-propyl-1-13C)furan-3-carboxylic Acid and”; format: ADME, organism-based, Muscle tissue; conditions: in vivo; procedure, shortened: as §3
[21] = (§8) Drug metabolism in CD1 mouse adipose assessed as glycerol conjugate formation at 6 mg/kg, ip dosed once daily for 3 days followed by dosing of 1:1 mixtures of 2-(2-Carboxyethyl)-4-methyl-5-propyl-(3-13C-furan)-3-13Ccarboxylateand test compound on day 4 and 5 measured 1 hr post dose on day 5 by HPLC-MS analysis; format: ADME, organism-based, Adipose tissue; conditions: in vivo; procedure, shortened: as §3
[22] = as §8, with “diacylglycerol” for “glycerol”; format: ADME, organism-based, Adipose tissue; conditions: in vivo; procedure, shortened: as §3
Liver [23] = assay: Drug metabolism in CD1 mouse liver assessed as oxidative metabolites formation at 6 mg/kg, ip dosed once daily for 3 days followed by dosing of 1:1 mixtures of 2-(2-Carboxyethyl)-4-methyl-5-propyl-(3-13C-furan)-3-13Ccarboxylateand test compound on day 4 and 5 measured 1 hr post dose on day 5 by HPLC-MS analysis; format: ADME, organism-based; conditions: in vivo; procedure, shortened: as §3
[24] = Effect on insulin content in KCl-stimulated mouse pancreatic islet at 200 uM incubated for 24 hrs followed by KCl stimulation for 20 mins by HTRF assay; format: ADME, cell-based; procedure, shortened: as §6
[25] = Effect on insulin content in glucose-stimulated mouse pancreatic islet at 200 uM incubated for 24 hrs followed by glucose stimulation for 20 mins by HTRF assay; format: ADME, cell-based; procedure, shortened: as §6
[26] = Suppression of glucose stimulated insulin secretion in mouse pancreatic islet at 200 uM incubated for 24 hrs followed by glucose stimulation for 20 mins by HTRF assay relative to control

Sequence of CYP2C9 (P11712 whole entry): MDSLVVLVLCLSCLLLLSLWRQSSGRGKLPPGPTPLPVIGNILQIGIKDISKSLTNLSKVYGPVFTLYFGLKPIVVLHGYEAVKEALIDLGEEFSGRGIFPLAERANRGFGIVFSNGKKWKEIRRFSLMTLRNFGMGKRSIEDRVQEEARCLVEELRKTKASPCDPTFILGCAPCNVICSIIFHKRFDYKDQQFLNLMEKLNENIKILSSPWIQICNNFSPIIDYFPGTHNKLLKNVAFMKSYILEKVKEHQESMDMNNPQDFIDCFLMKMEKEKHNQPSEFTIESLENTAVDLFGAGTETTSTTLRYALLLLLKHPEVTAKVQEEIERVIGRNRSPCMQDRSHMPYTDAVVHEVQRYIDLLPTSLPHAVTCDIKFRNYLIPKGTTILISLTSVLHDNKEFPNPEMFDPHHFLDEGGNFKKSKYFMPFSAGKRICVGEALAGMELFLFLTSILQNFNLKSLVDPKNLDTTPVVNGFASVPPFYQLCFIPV

Drug excretion [1]: 1 to 5 mg/day
half-life [2]: 4.5 h
C0 [3]: 200 to 250 µM
Vd [4]: 0.2 L/kg
Drug metabolism [5]: Metabolite_Detected
Drug metabolism [6]: Metabolite_Detected
Drug metabolism (Liver [7]): Metabolite_Detected
Drug metabolism (Plasma [8]): Metabolite_Detected
Drug metabolism (Plasma [9]): Metabolite_Detected
inhibition at 10 min, 10 µM (CYP2C9): 0%
Drug metabolism [11]: Metabolite_Notdetected
Drug metabolism [12]: Metabolite_Notdetected
Drug metabolism [13]: Metabolite_Notdetected
Drug metabolism (Liver [14]): Metabolite_Notdetected
Drug metabolism [15]: Metabolite_Notdetected
Drug metabolism (Plasma [16]): Metabolite_Notdetected
Drug metabolism [17]: Metabolite_Notdetected
Drug metabolism (Liver [18]): Metabolite_Notdetected
Drug metabolism [19]: Metabolite_Notdetected
Drug metabolism [20]: Metabolite_Notdetected
Drug metabolism [21]: Metabolite_Notdetected
Drug metabolism [22]: Metabolite_Notdetected
Drug metabolism (Liver [23]): Metabolite_Notdetected
Compound: CCCc1oc(CCC(=O)O)c(C(=O)O)c1C
fold change (FC) (HEK293): 0.8 to 1.1
Activity [10]: Toxic
Activity [24]: Non-Toxic
Activity [25]: Non-Toxic
Activity [26]: Toxic
